Measured values: ChEMBL document CHEMBL1250433, “Synthesis of 5-arylidene-2-amino-4-azolones and evaluation of their anticancer activity” (2010)

Key:
Format in all cases: functional
[1] = system: UO-31; assay: Cytotoxicity against human UO31 cells; conditions: for TGI: read-out: pTGI (converted)
Outline: (§1)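 Tested in the US National Cancer Institute 60 human tumour cell line screen. Dose-response parameters were calculated per cell line: GI50 (molar concentration giving 50% net growth inhibition), TGI (molar concentration giving total growth inhibition) and LC50 (molar concentration giving 50% net cell kill).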

[2] = system: HL-60(TB); assay: Cytotoxicity against human HL-60(TB) cells; conditions: for TGI: read-out: pTGI (converted)
Outline: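 Tested in the National Cancer Institute 60 human tumour cell line in vitro screen, which includes leukaemia lines. From the dose–response data, GI50 is the molar concentration giving 50% inhibition of net cell growth, TGI is total growth inhibition, and LC50 is 50% net cell kill. Values are expressed as Log GI50.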

[3] = system: CCRF-CEM; assay: Cytotoxicity against human CCRF-CEM cells; conditions: for TGI: read-out: pTGI (converted); outline: as §1
[4] = system: SK-MEL-5; assay: Cytotoxicity against human SK-MEL-5 cells; outline: as §1
[5] = system: MOLT-4; assay: Cytotoxicity against human MOLT4 cells; outline: as §1
[6] = system: OVCAR-3; assay: Cytotoxicity against human OVCAR-3 cells; conditions: for TGI: read-out: pTGI (converted); outline: as §1
[7] = system: SW-620; assay: Cytotoxicity against human SW620 cells; conditions: for TGI: read-out: pTGI (converted); outline: as §1
[8] = system: SR; assay: Cytotoxicity against human SR cells; conditions: for TGI: read-out: pTGI (converted); outline: as §1
[9] = system: MDA-MB-435; assay: Cytotoxicity against human MDA-MB-435 cells; conditions: for TGI: read-out: pTGI (converted); outline: as §1
[10] = system: RXF 393; assay: Cytotoxicity against human RXF393 cells; outline: as §1
[11] = system: K562; assay: Cytotoxicity against human K562 cells; outline: as §1
[12] = system: NCI-H23; assay: Cytotoxicity against human NCI-H23 cells; conditions: for TGI: read-out: pTGI (converted); outline: as §1
[13] = system: RPMI-8226; assay: Cytotoxicity against human RPMI8226 cells; outline: as §1
[14] = system: HCT-15; assay: Cytotoxicity against human HCT15 cells; outline: as §1
[15] = system: U-251; assay: Cytotoxicity against human U251 cells; outline: as §1
[16] = system: MCF7; assay: Cytotoxicity against human MCF7 cells; conditions: for TGI: read-out: pTGI (converted); outline: as §1
[17] = system: CAKI-1; assay: Cytotoxicity against human Caki1 cells; conditions: for TGI: read-out: pTGI (converted); outline: as §1
[18] = system: NCI-H460; assay: Cytotoxicity against human NCI-H460 cells; conditions: for TGI: read-out: pTGI (converted); outline: as §1
[19] = system: PC-3; assay: Cytotoxicity against human PC3 cells; conditions: for TGI: read-out: pTGI (converted); outline: as §1
[20] = system: M14; assay: Cytotoxicity against human M14 cells; outline: as §1
[21] = system: HCT-116; assay: Cytotoxicity against human HCT116 cells; outline: as §1
[22] = system: SF-268; assay: Cytotoxicity against human SF268 cells; outline: as §1
[23] = system: SNB-75; assay: Cytotoxicity against human SNB75 cells; outline: as §1
[24] = system: T47D; assay: Cytotoxicity against human T47D cells; outline: as §1
[25] = system: HOP-62; assay: Cytotoxicity against human HOP62 cells; outline: as §1
[26] = system: HCC 2998; assay: Cytotoxicity against human HCC2998 cells; outline: as §1
[27] = system: OVCAR-4; assay: Cytotoxicity against human OVCAR4 cells; outline: as §1
[28] = system: NCI/ADR-RES; assay: Cytotoxicity against human NCI/ADR-RES cells; outline: as §1
[29] = Cytotoxicity against human 786-O cells; outline: as §1
[30] = system: COLO 205; assay: Cytotoxicity against human COLO205 cells; outline: as §1
[31] = system: KM12; assay: Cytotoxicity against human KM12 cells; outline: as §1
[32] = system: SF-295; assay: Cytotoxicity against human SF295 cells; outline: as §1

COc1cc(/C=C2\SC(Nc3ccc(O)cc3)=NC2=O)ccc1OCc1ccc(F)cc1
GI50 [1]: 891 nM
TGI [1]: 28800 nM
GI50 [2]: 603 nM
TGI [2]: 10200 nM
GI50 [3]: 200 nM
TGI [3]: 1150 nM

CN(C1=NC(=O)/C(=C/C(Cl)=C\c2ccc([N+](=O)[O-])cc2)S1)c1ccc(O)cc1
GI50 [4]: < 10 nM
TGI ([4]; read-out: pTGI): < 10 nM

O=C1N=C(Nc2cccc(Cl)c2)N/C1=C\c1cccc(F)c1
GI50 [5]: 1050 nM

O=C1N=C(Nc2cccc(O)c2)S/C1=C\C(Cl)=C/c1ccc([N+](=O)[O-])cc1
GI50 [6]: 372 nM
TGI [6]: 955 nM
GI50 [7]: 832 nM
TGI [7]: 2630 nM

CN(C1=NC(=O)/C(=C/c2cccc(Cl)c2Cl)S1)c1ccc(O)cc1
GI50 [8]: 437 nM
TGI [8]: 2630 nM

O=C1N=C(Nc2ccc(O)cc2)S/C1=C\c1ccc(Cl)cc1
GI50 [9]: 398 nM
TGI [9]: 1660 nM
GI50 [10]: 117 nM
TGI ([10]; read-out: pTGI (converted)): 3980 nM
GI50 [11]: 257 nM
GI50 [12]: 562 nM
TGI [12]: 3240 nM
GI50 [2]: 437 nM
TGI [2]: 10200 nM
GI50 [13]: 407 nM
TGI ([13]; read-out: pTGI): > 100000 nM
GI50 [3]: 851 nM
TGI [3]: 10200 nM
GI50 [6]: 162 nM
TGI [6]: 490 nM
GI50 [14]: 427 nM
TGI ([14]; read-out: pTGI): > 100000 nM
GI50 [15]: 490 nM
GI50 [5]: 603 nM
TGI ([5]; read-out: pTGI (converted)): 17000 nM
GI50 [16]: 50.1 nM
TGI [16]: 219 nM
GI50 [17]: 501 nM
TGI [17]: 6460 nM
GI50 [18]: 977 nM
TGI [18]: 87100 nM
GI50 [8]: 145 nM
TGI [8]: 525 nM

COc1ccc(CNC2=NC(=O)/C(=C/c3ccccc3Cl)N2)cc1
GI50 [19]: 91.2 nM
TGI [19]: 27500 nM

O=C1N=C(Nc2ccccc2Cl)N/C1=C\c1ccc(Cl)cc1Cl
GI50 [2]: 123 nM
TGI [2]: 1820 nM

O=C1N=C(Nc2ccc(Cl)cc2)N/C1=C\c1ccc(Cl)cc1
GI50 [19]: 380 nM
TGI [19]: 4370 nM

O=C1N=C(Nc2cccc(O)c2)S/C1=C\c1ccc(Cl)cc1
GI50 [6]: 490 nM
TGI [6]: 2750 nM

COc1ccc(/C=C2\SC(Nc3ccc(O)cc3)=NC2=O)cc1OC
GI50 [9]: 407 nM
TGI [9]: 2040 nM
GI50 [11]: 398 nM
TGI ([11]; read-out: pTGI (converted)): 6760 nM

O=C1N=C(Nc2ccc(O)cc2)S/C1=C\c1ccc(F)cc1
GI50 [20]: 617 nM
TGI ([20]; read-out: pTGI (converted)): 11500 nM
GI50 [9]: 31.6 nM
TGI [9]: 145 nM
GI50 [21]: 219 nM
TGI ([21]; read-out: pTGI (converted)): 4370 nM
GI50 [1]: 955 nM
TGI [1]: > 100000 nM
GI50 [12]: 372 nM
TGI [12]: 2090 nM
GI50 [22]: 490 nM
TGI ([22]; read-out: pTGI (converted)): 4370 nM
GI50 [23]: 407 nM
TGI ([23]; read-out: pTGI): > 100000 nM
GI50 [24]: 661 nM
TGI ([24]; read-out: pTGI): > 100000 nM
GI50 [25]: 427 nM
TGI ([25]; read-out: pTGI (converted)): 13200 nM
GI50 [6]: 324 nM
TGI [6]: 562 nM
GI50 [26]: 562 nM
TGI ([26]; read-out: pTGI (converted)): 2140 nM
GI50 [27]: 832 nM
TGI ([27]; read-out: pTGI): > 100000 nM
GI50 [28]: 631 nM
TGI ([28]; read-out: pTGI (converted)): 3160 nM
GI50 ([29]; 786-0): 309 nM
TGI ([29]; 786-0, read-out: pTGI (converted)): 10000 nM
GI50 [30]: 631 nM
TGI ([30]; read-out: pTGI): > 100000 nM
GI50 [16]: 35.5 nM
TGI [16]: 115 nM
GI50 [17]: 479 nM
TGI [17]: 2450 nM
GI50 [18]: 263 nM
TGI [18]: 955 nM
GI50 [8]: 537 nM
TGI [8]: > 100000 nM
GI50 [7]: 525 nM
TGI [7]: > 100000 nM
GI50 [31]: 132 nM
TGI ([31]; read-out: pTGI (converted)): 741 nM
GI50 [32]: 380 nM
TGI ([32]; read-out: pTGI (converted)): 1910 nM

O=C1N=C(NCc2ccc(Cl)cc2)N/C1=C\c1c(Cl)cccc1Cl
GI50 [3]: 1070 nM
TGI [3]: 29500 nM
